# ChEMBL document CHEMBL1150273, “Aza-peptidyl Michael acceptors. A new class of potent and selective inhibitors of asparaginyl endopeptidases (legumains) from evolutionarily diverse pathogens” (J Med Chem, 2008)
# Key:
# [1] = Inhibition of Trichomonas vaginalis G3 AE1 expressed in Pichia pastoris after 20 mins
# How it was run: (§1)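 Recombinant AE zymogens expressed in Pichia pastoris; SmAE and TvAE1 autoactivated in 0.5 M sodium acetate, 4 mM DTT, pH 4.5, 37 °C, 3 h to overnight; IrAE used without activation. Buffer 0.1 M citrate phosphate, 4 mM DTT, pH 6.8 (SmAE, TvAE1) or pH 5.5 (IrAE). Inhibitor 2.0–0.0002 µM final, 20 min preincubation at room temperature; 10 µM final Cbz-Ala-Ala-Asn-AMC, 20 min; IC50 from RFU/min vs concentration.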
# [2] = Inhibition of Ixodes ricinus AE expressed in Pichia pastoris after 20 mins; how it was run: as §1
# [3] = Inhibition of Schistosoma mansoni AE expressed in Pichia pastoris after 20 mins; how it was run: as §1
# [4] = system: Schistosoma mansoni; assay: Inhibition of Schistosoma mansoni AE assessed as ratio of pseudo-first-order inhibition rate constant to inhibitor concentration
# How it was run: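 Autoactivated recombinant SmAE added to six inhibitor concentrations (0–1 µM final) in 0.1 M citrate phosphate, 2 mM DTT, pH 6.8 with 20 µM Cbz-Ala-Ala-Asn-AMC; progress followed every 2 s for 30 min at 25 °C (ex 355, em 460 nm); kobs/[I] by nonlinear regression, corrected for substrate by factor 1.33.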
IC50 [1],Structure (SMILES),IC50 [2],IC50 [3],Ratio [4]
2.3 nM,COc1ccc(CN(Cc2ccccc2)C(=O)/C=C/C(=O)N(CC(N)=O)NC(=O)[C@H](C)NC(=O)[C@H](C)NC(=O)OCc2ccccc2)cc1,12 nM,90 nM,–
8000 nM,C[C@H](NC(=O)OCc1ccccc1)C(=O)N[C@@H](C)C(=O)NN(CC(N)=O)C(=O)/C=C/c1cccnc1,15000 nM,> 2000 nM,–
20 nM,C[C@H](NC(=O)OCc1ccccc1)C(=O)N[C@@H](C)C(=O)NN(CC(N)=O)C(=O)/C=C/C(=O)N1Cc2ccccc2C1,4.5 nM,300 nM,–
50 nM,C[C@H](NC(=O)OCc1ccccc1)C(=O)N[C@@H](C)C(=O)NN(CC(N)=O)C(=O)/C=C/C(=O)N(C)CCc1ccccc1,–,600 nM,–
10 nM,C[C@H](NC(=O)OCc1ccccc1)C(=O)N[C@@H](C)C(=O)NN(CC(N)=O)C(=O)/C=C/C(=O)N1CC=C(c2ccccc2)CC1,85 nM,750 nM,–
1000 nM,CCCCN(CCCC)C(=O)/C=C/C(=O)N(CC(N)=O)NC(=O)[C@H](C)NC(=O)[C@H](C)NC(=O)OCc1ccccc1,100 nM,550 nM,–
6 nM,C[C@H](NC(=O)OCc1ccccc1)C(=O)N[C@@H](C)C(=O)NN(CC(N)=O)C(=O)/C=C/C(=O)N(Cc1ccccc1)Cc1ccc2ccccc2c1,8 nM,70 nM,6100 M⁻¹ s⁻¹
10 nM,C[C@H](NC(=O)OCc1ccccc1)C(=O)N[C@@H](C)C(=O)NN(CC(N)=O)C(=O)/C=C/C(=O)N1CCc2ccccc2C1,25 nM,200 nM,–
–,C[C@H](NC(=O)OCc1ccccc1)C(=O)N[C@@H](C)C(=O)NN(CC(N)=O)C(=O)/C=C/c1ccco1,7500 nM,> 2000 nM,–
10 nM,C[C@H](NC(=O)OCc1ccccc1)C(=O)N[C@@H](C)C(=O)NN(CC(N)=O)C(=O)/C=C/C(=O)NCc1ccccc1,200 nM,1000 nM,–
< 10 nM,CCOC(=O)/C=C/C(=O)N(CC(N)=O)NC(=O)[C@H](C)NC(=O)[C@H](C)NC(=O)CCCC[C@@H]1SC[C@@H]2NC(=O)N[C@@H]21,2.8 nM,10 nM,–
80 nM,C[C@H](NC(=O)OCc1ccccc1)C(=O)N[C@@H](C)C(=O)NN(CC(N)=O)C(=O)/C=C/C(=O)N(C)C(Cc1ccccc1)C(=O)N(C)CCc1ccccc1 (some centres not stated),300 nM,750 nM,–
20 nM,C[C@H](NC(=O)OCc1ccccc1)C(=O)N[C@@H](C)C(=O)NN(CC(N)=O)C(=O)/C=C/C(=O)Nc1ccccc1,10 nM,700 nM,–
< 1 nM,C[C@H](NC(=O)OCc1ccccc1)C(=O)N[C@@H](C)C(=O)NN(CC(N)=O)C(=O)/C=C/C(=O)N(Cc1ccccc1)Cc1ccc(F)cc1,700 nM,60 nM,–
75 nM,C[C@H](NC(=O)OCc1ccccc1)C(=O)N[C@@H](C)C(=O)NN(CC(N)=O)C(=O)/C=C/C(=O)NCc1ccc(F)cc1,250 nM,800 nM,–
< 1 nM,C[C@H](NC(=O)OCc1ccccc1)C(=O)N[C@@H](C)C(=O)NN(CC(N)=O)C(=O)/C=C/C(=O)N(Cc1ccccc1)Cc1cccc2ccccc12,6 nM,62 nM,6180 M⁻¹ s⁻¹
3.5 nM,C[C@H](NC(=O)OCc1ccccc1)C(=O)N[C@@H](C)C(=O)NN(CC(N)=O)C(=O)/C=C/C(=O)N1CCCc2ccccc21,4 nM,70 nM,–
< 1 nM,C[C@H](NC(=O)OCc1ccccc1)C(=O)N[C@@H](C)C(=O)NN(CC(N)=O)C(=O)/C=C/C(=O)N(Cc1ccccc1)c1ccccc1,< 1 nM,70 nM,–
5 nM,C[C@H](NC(=O)OCc1ccccc1)C(=O)N[C@@H](C)C(=O)NN(CC(N)=O)C(=O)/C=C/C(=O)N(C)c1ccccc1,1.8 nM,60 nM,–
500 nM,C[C@H](NC(=O)OCc1ccccc1)C(=O)N[C@@H](C)C(=O)NN(CC(N)=O)C(=O)/C=C/C(=O)N1CCCCC1,–,1000 nM,–
5000 nM,C[C@H](NC(=O)OCc1ccccc1)C(=O)N[C@@H](C)C(=O)NN(CC(N)=O)C(=O)/C=C/C(=O)N(Cc1ccco1)Cc1ccco1,15000 nM,900 nM,–
